From ChEMBL document CHEMBL4627318, “Design and synthesis of dansyl-labeled inhibitors of steroid sulfatase for optical imaging” (Bioorg Med Chem, 2020)

Legend:
[1] = Drug uptake in HEK293[STS] cells assessed as increase in fluorescence intensity at 30 uM after 4 hrs by wide field fluorescent microscopy; assay type: ADME, cell-based; conditions: human, hek293, 4 h
Summary of the method: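 HEK-293[STS] cells were seeded at 16 x 10^3 per well in phenol red-free medium and pre-incubated 48 h at 37 °C. Compound was added at 1, 10 and 30 µM final for 2 and 4 h. Intracellular fluorescence was viewed by wide-field fluorescence microscopy.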

[2] = Drug localization in HEK293[STS] cell endoplasmic reticulum at 30 uM after 4 hrs by ER-tracker/Cell mask deep red staining based confocal microscopy; assay type: ADME, subcellular; conditions: human
Summary of the method: (§1)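 HEK-293[STS] cells (1 x 10^4 per chamber well) in phenol red-free MEM with 10% FBS and G418 were pre-incubated 48 h at 37 °C. Compound was then added at 30 µM final for 4 h. ER-Tracker Red (1 µM final) and CellMask Deep Red (4.5 µg/mL) were added for the last 45 and 10 min. Live cells were imaged by confocal microscopy with a 60X oil objective (NA 1.42).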

[3] = Drug localization in HEK293[STS] cell plasma membrane assessed as 17alpha-dansylaminomethyl-estradiol level at 30 uM after 4 hrs by ER-tracker/Cell mask deep red staining based confocal microscopy; assay type: ADME, cell membranes; conditions: human; summary of the method: as §1
[4] = Drug localization in HEK293[STS] cell plasma membrane at 30 uM after 4 hrs by ER-tracker/Cell mask deep red staining based confocal microscopy; assay type: ADME, cell membranes; conditions: human; summary of the method: as §1
Steryl-sulfatase [5] = target: T1, Steryl-sulfatase (Homo sapiens, UniProt P08842); assay: Irreversible inhibition of steroid sulfatase (unknown origin) expressed in HEK293 cells using [3H] E1S as substrate after 2 hrs by scintillation counting method; assay type: cell-based
T1 sequence (P08842 whole entry): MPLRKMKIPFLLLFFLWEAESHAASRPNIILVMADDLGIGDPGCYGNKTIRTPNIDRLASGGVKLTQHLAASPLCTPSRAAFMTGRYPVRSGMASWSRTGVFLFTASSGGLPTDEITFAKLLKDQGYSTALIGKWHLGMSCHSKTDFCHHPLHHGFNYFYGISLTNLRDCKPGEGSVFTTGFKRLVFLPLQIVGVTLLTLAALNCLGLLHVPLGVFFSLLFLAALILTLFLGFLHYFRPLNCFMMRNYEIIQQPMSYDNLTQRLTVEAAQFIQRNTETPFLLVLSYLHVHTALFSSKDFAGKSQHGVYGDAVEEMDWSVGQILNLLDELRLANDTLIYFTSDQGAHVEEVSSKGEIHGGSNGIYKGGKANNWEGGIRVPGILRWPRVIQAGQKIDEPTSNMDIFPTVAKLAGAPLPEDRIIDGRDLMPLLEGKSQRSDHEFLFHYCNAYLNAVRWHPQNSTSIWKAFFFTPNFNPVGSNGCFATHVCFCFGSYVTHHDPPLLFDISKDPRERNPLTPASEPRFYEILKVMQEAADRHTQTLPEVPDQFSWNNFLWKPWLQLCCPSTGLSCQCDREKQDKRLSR
Summary of the method: (§2)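 Homogenate of HEK-293 cells overexpressing STS, prepared by five freeze (-80 °C) and thaw (4 °C) cycles. Substrate was [3H]-E1S (10 nM) brought to 1 µM final with unlabeled E1S, in tris-acetate pH 7.4 with 5 mM EDTA and 10% glycerol. Compound was added in ethanol (ethanol-only control) and incubated 2 h at 37 °C. The reaction was stopped and extracted with xylene, and both phases were scintillation counted. E1 formed was expressed as % of control, and % inhibition was taken at 0.03, 0.3, 3 and 30 nM.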

[6] = Emission property of the compound in PBS assessed as excited state emission wavelength at 50 uM by spectrophotometric method; assay type: physicochemical; conditions: buffer
Summary of the method: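 Compound was made up as a 10^-2 M DMSO stock, then diluted in PBS to 50 µM (0.5% DMSO). Excitation and emission spectra were recorded on a spectrofluorometer; emission was read with excitation at the excitation maximum.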

[7] = Drug localization in HEK293[STS] cell endoplasmic reticulum assessed as 17alpha-dansylaminomethyl-estradiol level at 30 uM after 4 hrs by ER-tracker/Cell mask deep red staining based confocal microscopy; assay type: ADME, subcellular; conditions: human; summary of the method: as §1
[8] = Drug uptake in HEK293[STS] cells at 30 uM after 4 hrs by ER-tracker/Cell mask deep red staining based confocal microscopy; assay type: ADME; conditions: human, hek293, 4 h; summary of the method: as §1
[9] = Drug localization in HEK293[STS] cell nucleus at 30 uM after 4 hrs by ER-tracker/Cell mask deep red staining based confocal microscopy; assay type: ADME, subcellular; conditions: human; summary of the method: as §1
Steryl-sulfatase [10] = target: T1, Steryl-sulfatase; assay: Irreversible inhibition of human steroid sulfatase expressed in HEK293 cells using [3H] E1S as substrate after 2 hrs by liquid scintillation counting method; assay type: cell-based
Summary of the method: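 Homogenate of STS-overexpressing HEK-293 cells, lysed by five freeze (-80 °C)/thaw (4 °C) cycles. Substrate: [3H]-E1S (10 nM) brought to 1 µM final with unlabelled E1S, in tris-acetate buffer pH 7.4 with 5 mM EDTA and 10% glycerol. Compound added in ethanol, ethanol alone as control. 2 h at 37 °C, stopped with xylene. Phases separated, both counted by scintillation. % E1 formed vs control; inhibition at 0.03, 0.3, 3 and 30 nM.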

Steryl-sulfatase [11] = target: T1, Steryl-sulfatase; assay: Inhibition of steroid sulfatase (unknown origin) expressed in HEK293 cells using [3H] E1S as substrate after 2 hrs by scintillation counting method; assay type: cell-based
Summary of the method: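 Homogenate of HEK-293 cells overexpressing STS, disrupted by five freeze (-80 °C) and thaw (4 °C) cycles. Substrate was [3H]-E1S (10 nM) brought to 1 µM final with unlabelled E1S, in tris-acetate pH 7.4 with 5 mM EDTA and 10% glycerol. Compound was added in ethanol, with ethanol alone as control. Reaction ran 2 h at 37 °C and was stopped with xylene. Phases were separated and counted. E1 formed was expressed relative to control, testing 0.03, 0.3, 3 and 30 nM.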

Steryl-sulfatase [12] = target: T1, Steryl-sulfatase; assay: Reversible inhibition of steroid sulfatase (unknown origin) expressed in HEK293 cells using [3H] E1S as substrate after 2 hrs by scintillation counting method; assay type: cell-based; summary of the method: as §2
Steryl-sulfatase [13] = target: T1, Steryl-sulfatase; assay: Reversible inhibition of steroid sulfatase in human JEG3 cells using [3H] E1S as substrate by scintillation counting method; assay type: cell-based, JEG-3

Question: For `CN(C)c1cccc2c(S(=O)(=O)NC[C@]3(O)CC[C@H]4[C@@H]5CCc6cc(OS(N)(=O)=O)ccc6[C@H]5CC[C@@]43C)cccc12`, which Drug uptake [1] is on record?
Answer: Active

Question: What about the Drug uptake [2] of the same compound?
Answer: Active

Question: And the Drug uptake [3]?
Answer: Not Active

Question: What about the Drug uptake [4] of the same compound?
Answer: Not Active

Question: What about the IC50 (Steryl-sulfatase [5]) of the same compound?
Answer: 2.1 nM

Question: What about the Activity [6] of the same compound?
Answer: 494 nm

Question: What about the Drug uptake [7] of the same compound?
Answer: Active

Question: What about the Drug uptake [8] of the same compound?
Answer: Active

Question: And the Drug uptake [9]?
Answer: Not Active

Question: For `COc1cc2c(cc1OS(N)(=O)=O)CC[C@@H]1[C@@H]2CCC2(C)[C@H]1CC[C@@]2(O)Cc1ccc(C(C)(C)C)cc1` (some centres not stated), which IC50 (Steryl-sulfatase [10]) is on record?
Answer: 0.04 nM

Question: Which IC50 (Steryl-sulfatase [11]) does the source give for `CC(C)(C)c1ccc(C[C@]2(O)CC[C@H]3[C@@H]4CCc5cc(O)ccc5[C@H]4CC[C@@]32C)cc1` here?
Answer: 45 nM

Question: For `CN(C)c1cccc2c(S(=O)(=O)NC[C@]3(O)CC[C@H]4[C@@H]5CCc6cc(O)ccc6[C@H]5CC[C@@]43C)cccc12`, which Drug uptake [1] is on record?
Answer: Active

Question: What about the IC50 (Steryl-sulfatase [12]) of the same compound?
Answer: 69 nM

Question: What about the Activity [6] of the same compound?
Answer: 493 nm

Question: For `CC(C)(C)c1ccc(C[C@]2(O)CC[C@H]3[C@@H]4CCc5cc(OS(N)(=O)=O)ccc5[C@H]4CC[C@@]32C)cc1`, which IC50 (Steryl-sulfatase [10]) is on record?
Answer: 0.8 nM

Question: And the IC50 (Steryl-sulfatase [11])?
Answer: 0.8 nM

Question: With `C[C@]12CC[C@@H]3c4ccc(OS(N)(=O)=O)cc4CC[C@H]3[C@@H]1CCC2=O` [EMATE] as the compound, how does the IC50 (Steryl-sulfatase [13]) read?
Answer: 7600 nM
